Measured values from ChEMBL document CHEMBL4130539, “Novel ureidopropanamide based N-formyl peptide receptor 2 (FPR2) agonists with potential application for central nervous system disorders characterized by neuroinflammation” (Eur J Med Chem, 2017).
Calls of active or inactive are those of the source. The calls are words filed in the database; no cut-off is given here.

How the values were obtained:
[1] = target: T1, N-formyl peptide receptor 2 (Homo sapiens, UniProt P25090); test: Agonist activity at human FPR2 expressed in human HL60 cells assessed as induction of calcium mobilization; type: functional, cell-based
T1 sequence (P25090 whole entry): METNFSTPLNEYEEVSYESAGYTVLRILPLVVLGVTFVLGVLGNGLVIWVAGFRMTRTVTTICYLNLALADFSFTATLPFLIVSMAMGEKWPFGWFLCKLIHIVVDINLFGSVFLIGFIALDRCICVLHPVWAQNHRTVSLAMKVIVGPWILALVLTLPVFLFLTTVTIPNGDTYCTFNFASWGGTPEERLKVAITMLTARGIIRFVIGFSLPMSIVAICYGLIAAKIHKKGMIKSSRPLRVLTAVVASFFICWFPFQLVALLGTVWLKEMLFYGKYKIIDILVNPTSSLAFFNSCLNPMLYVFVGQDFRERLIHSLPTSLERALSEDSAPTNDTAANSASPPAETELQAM

[2] = target: T2, N-formyl peptide receptor 2 (Homo sapiens) (UniProt P25090); test: Agonist activity at human FPR2 expressed in human HL60 cells assessed as induction of calcium mobilization relative to control; type: functional, cell-based
T2 sequence (whole entry): T1 sequence (P25090 whole entry)

[3] = Metabolic stability in rat liver microsomes assessed as parent compound remaining at 10 uM preincubated for 10 mins followed by NADPH addition measured after 30 mins by liquid chromatographic method; type: ADME, microsome; settings: 0.5 h
fMet-Leu-Phe receptor [4] = target: T3, fMet-Leu-Phe receptor (Homo sapiens, UniProt P21462); test: Agonist activity at human FPR1 expressed in human HL60 cells assessed as induction of calcium mobilization; type: functional, cell-based
T3 sequence (P21462 whole entry): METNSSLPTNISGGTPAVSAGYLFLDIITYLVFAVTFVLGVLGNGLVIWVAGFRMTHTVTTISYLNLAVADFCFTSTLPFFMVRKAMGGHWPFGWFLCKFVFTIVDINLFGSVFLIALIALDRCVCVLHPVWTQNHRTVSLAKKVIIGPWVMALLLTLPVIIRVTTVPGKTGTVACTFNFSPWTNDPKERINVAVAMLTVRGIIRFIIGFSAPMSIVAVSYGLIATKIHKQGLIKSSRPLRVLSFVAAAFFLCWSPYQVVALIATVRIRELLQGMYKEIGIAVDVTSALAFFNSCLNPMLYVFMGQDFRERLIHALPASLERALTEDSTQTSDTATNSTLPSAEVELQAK

[5] = target: T1, N-formyl peptide receptor 2; test: Agonist activity at human FPR2 expressed in human HL60 cells assessed as induction of calcium mobilization measured every 5 secs for 240 secs by Fluo-4-AM dye based fluorometric method; type: functional, cell-based; settings: read-out: EC50
[6] = target: T2, N-formyl peptide receptor 2 (Homo sapiens); test: Agonist activity at human FPR2 expressed in human HL60 cells assessed as induction of calcium mobilization measured every 5 secs for 240 secs by Fluo-4-AM dye based fluorometric method relative to WKYMVM; type: functional, cell-based
fMet-Leu-Phe receptor [7] = target: T3, fMet-Leu-Phe receptor; test: Agonist activity at human FPR1 expressed in human HL60 cells assessed as induction of calcium mobilization measured every 5 secs for 240 secs by Fluo-4-AM dye based fluorometric method; type: functional, cell-based; settings: read-out: EC50
[8] = target: T4, fMet-Leu-Phe receptor (Homo sapiens) (UniProt P21462); test: Agonist activity at human FPR1 expressed in human HL60 cells assessed as induction of calcium mobilization measured every 5 secs for 240 secs by Fluo-4-AM dye based fluorometric method relative to fMLF; type: functional, cell-based
T4 sequence (whole entry): T3 sequence (P21462 whole entry)

[9] = target: T1, N-formyl peptide receptor 2; test: Agonist activity at FPR2 in human neutrophils assessed as induction of calcium mobilization measured every 5 secs for 240 secs by Fluo-4-AM dye based fluorometric method; type: functional; settings: read-out: EC50
[10] = Half life in rat liver microsomes at 10 uM preincubated for 10 mins followed by NADPH addition by liquid chromatographic method; type: ADME, microsome
[11] = Intrinsic clearance in rat liver microsomes at 10 uM preincubated for 10 mins followed by NADPH addition by liquid chromatographic method; type: ADME, microsome
Microglia [12] = test: Cytotoxicity against Sprague-Dawley rat primary microglia cells assessed as cell death at 0.5 to 10 uM after 24 hrs by LDH assay; type: cell-based
Microglia [13] = test: Cytotoxicity against Sprague-Dawley rat primary microglia cells assessed as reduction in cell viability at 0.5 to 10 uM after 24 hrs by MTT assay; type: cell-based
Microglia [14] = test: Cytotoxicity against Sprague-Dawley rat primary microglia cells assessed as cell death at 50 uM after 24 hrs by LDH assay; type: cell-based
Microglia [15] = test: Cytotoxicity against Sprague-Dawley rat primary microglia cells assessed as reduction in cell viability at 50 uM after 24 hrs by MTT assay; type: cell-based
Microglia [16] = test: Cytoprotection against LPS-induced cell death in Sprague-Dawley rat primary microglia cells at 1 to 5 uM pretreated for 1 hr followed by LPS stimulation for 24 hrs by LDH assay; type: functional, cell-based
Microglia [17] = test: Cytoprotection against LPS-induced cell death in Sprague-Dawley rat primary microglia cells at 0.5 to 50 uM pretreated for 1 hr followed by LPS stimulation for 24 hrs by MTT assay; type: functional, cell-based
Microglia [18] = test: Proinflammatory activity in Sprague-Dawley rat primary microglia cells assessed as induction of NO level up to 10 uM after 24 hrs by Griess reagent based assay; type: cell-based
Method in brief: (§1)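 Rat primary cortical microglia (Sprague-Dawley pups, 1–2 days old, >95% Iba-1/CD11b-positive) given agonist without LPS for 24 h; WRW4 added 30 min before agonist where indicated. Supernatant NO measured with Griess reagent (540 nm, 10 min room temperature); TNF-α and IL-1β by ELISA. Values normalized to vehicle-treated cells (100%).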

Microglia [19] = test: Proinflammatory activity in Sprague-Dawley rat primary microglia cells assessed as induction of NO level up to 10 uM after 24 hrs in presence of FPR2 antagonist WRW4 by Griess reagent based assay; type: cell-based; method in brief: as §1
Microglia [20] = test: Anti-inflammatory activity in Sprague-Dawley rat primary microglia cells assessed as inhibition of LPS-induced NO level at 5 to 10 uM pretreated for 1 hr followed by LPS stimulation for 24 hrs by Griess reagent based assay; type: functional, cell-based
Method in brief: (§2)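 Primary microglia from cortices of 1–2-day-old Sprague-Dawley rats, shaken off mixed cultures at day 9 in vitro, >95% Iba-1/CD11b-positive, used 2 days after plating. Agonist added 1 h before LPS (E. coli 0111:B4, 100 ng/ml) for 24 h; WRW4 given 30 min before agonist where stated. Medium NO by Griess reaction (540 nm); TNF-α and IL-1β by ELISA. Data as % of vehicle-treated control.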

Microglia [21] = test: Anti-inflammatory activity in Sprague-Dawley rat primary microglia cells assessed as inhibition of LPS-induced NO level up to 10 uM pretreated for 1 hr followed by LPS stimulation for 24 hrs in presence of FPR2 antagonist WRW4 by Griess reagent based assay; type: functional, cell-based; method in brief: as §2
Microglia [22] = test: Proinflammatory activity in Sprague-Dawley rat primary microglia cells assessed as induction of IL-1beta level up to 10 uM after 24 hrs by ELISA; type: cell-based; method in brief: as §1
Microglia [23] = test: Proinflammatory activity in Sprague-Dawley rat primary microglia cells assessed as induction of TNFalpha level up to 10 uM after 24 hrs by ELISA; type: cell-based; method in brief: as §1
Microglia [24] = test: Proinflammatory activity in Sprague-Dawley rat primary microglia cells assessed as induction of IL-1beta level up to 10 uM after 24 hrs in presence of FPR2 antagonist WRW4 by ELISA; type: cell-based; method in brief: as §1
Microglia [25] = test: Proinflammatory activity in Sprague-Dawley rat primary microglia cells assessed as induction of TNFalpha level up to 10 uM after 24 hrs in presence of FPR2 antagonist WRW4 by ELISA; type: cell-based; method in brief: as §1
Microglia [26] = test: Anti-inflammatory activity in Sprague-Dawley rat primary microglia cells assessed as inhibition of LPS-induced IL-1beta level up to 10 uM pretreated for 1 hr followed by LPS stimulation for 24 hrs by ELISA; type: functional, cell-based; method in brief: as §2
Microglia [27] = test: Anti-inflammatory activity in Sprague-Dawley rat primary microglia cells assessed as inhibition of LPS-induced TNFalpha level up to 10 uM pretreated for 1 hr followed by LPS stimulation for 24 hrs by ELISA; type: functional, cell-based; method in brief: as §2
Microglia [28] = test: Anti-inflammatory activity in Sprague-Dawley rat primary microglia cells assessed as inhibition of LPS-induced IL-1beta level up to 10 uM pretreated for 1 hr followed by LPS stimulation for 24 hrs in presence of FPR2 antagonist WRW4 by ELISA; type: functional, cell-based; method in brief: as §2
Microglia [29] = test: Anti-inflammatory activity in Sprague-Dawley rat primary microglia cells assessed as inhibition of LPS-induced TNFalpha level up to 10 uM pretreated for 1 hr followed by LPS stimulation for 24 hrs in presence of FPR2 antagonist WRW4 by ELISA; type: functional, cell-based; method in brief: as §2
[30] = Efflux ratio of apparent permeability in hCMEC/D3 cells at 5 to 10 uM after 2 hrs by UV-spectroscopic method; type: ADME, cell-based; settings: human, hcmec/d3, 2 h
[31] = target: T2, N-formyl peptide receptor 2 (Homo sapiens); test: Agonist activity at FPR2 in human neutrophils assessed as induction of calcium mobilization measured every 5 secs for 240 secs by Fluo-4-AM dye based fluorometric method relative to fMLF
Microglia [32] = test: Anti-inflammatory activity in Sprague-Dawley rat primary microglia cells assessed as inhibition of LPS-induced NO level up to 10 uM pretreated for 1 hr followed by LPS stimulation for 24 hrs by Griess reagent based assay; type: functional, cell-based; method in brief: as §2
Microglia [33] = test: Anti-inflammatory activity in Sprague-Dawley rat primary microglia cells assessed as inhibition of LPS-induced IL-1beta level at 0.05 to 0.1 uM pretreated for 1 hr followed by LPS stimulation for 24 hrs by ELISA; type: functional, cell-based; method in brief: as §2
Microglia [34] = test: Anti-inflammatory activity in Sprague-Dawley rat primary microglia cells assessed as inhibition of LPS-induced TNFalpha level at 0.05 to 0.1 uM pretreated for 1 hr followed by LPS stimulation for 24 hrs by ELISA; type: functional, cell-based; method in brief: as §2

Row | Stability [3] [%] | EC50 [5] [nM] | Efficacy [6] [%] | EC50 (fMet-Leu-Phe receptor [7]) [nM] | Efficacy [8] [%] | EC50 [9] [nM] | t1/2 [10] [h] | Microsomal intrinsic clearance (CLint) [11] [µL/min/mg] | Compound | Activity (Microglia [12]) | Activity (Microglia [13]) | Activity (Microglia [14]) | Activity (Microglia [16]) | Activity (Microglia [17]) | Activity (Microglia [18]) | Activity (Microglia [19]) | Activity (Microglia [22]) | Activity (Microglia [23]) | Activity (Microglia [24]) | Activity (Microglia [25]) | inhibition (Microglia [26]) | also measured
1 | 11 |  |  |  |  |  |  |  | O=C(Nc1ccc([N+](=O)[O-])cc1)N[C@@H](Cc1c[nH]c2ccccc12)C(=O)NCC1(c2ccccc2)CC1 |  |  |  |  |  |  |  |  |  |  |  |  | EC50 [1]: 7600 nM; Efficacy [2]: 60%
2 | 4 |  |  |  |  |  |  |  | COc1ccc(NC(=O)N[C@@H](Cc2c[nH]c3ccccc23)C(=O)NCC2(c3ccc(OC)cn3)CCCCC2)cc1 |  |  |  |  |  |  |  |  |  |  |  |  | EC50 (fMet-Leu-Phe receptor [4]): 260 nM
3 | 56 | 630 | 100 | 2800 | 75 | 2500 | 2 | 5.78 | N#Cc1ccc(C[C@H](NC(=O)Nc2ccc([N+](=O)[O-])cc2)C(=O)NCC2(c3ccccc3)CC2)cc1 | Non-Toxic | Non-Toxic | Toxic | Active | inactive | Non-Toxic | Non-Toxic | Non-Toxic | Non-Toxic | Non-Toxic | Non-Toxic | Active | Activity (Microglia [15]): Toxic; inhibition (Microglia [20]): Active; inhibition (Microglia [21]): Active; inhibition (Microglia [27]): Active; inhibition (Microglia [28]): Active; inhibition (Microglia [29]): Active; Ratio [30]: 5.06; Efficacy [31]: 115%
4 | 33 | 3900 | 80 | 5200 | 55 | 190 | 0.8 | 14.4 | N#Cc1ccc(C[C@H](NC(=O)Nc2ccc(F)cc2)C(=O)NCC2(c3ccc(F)c(Cl)c3)CC2)cc1 | Non-Toxic | Non-Toxic | Toxic | Active | inactive | Non-Toxic | Non-Toxic | Non-Toxic | Non-Toxic | Non-Toxic | Non-Toxic | Active | Activity (Microglia [15]): Toxic; inhibition (Microglia [32]): inactive; inhibition (Microglia [27]): Active; inhibition (Microglia [28]): inactive; inhibition (Microglia [29]): inactive; inhibition (Microglia [33]): inactive; inhibition (Microglia [34]): inactive; Ratio [30]: 2.6; Efficacy [31]: 130%
5 | 45 | 2900 | 60 | 1500 | 145 | 120 | 1.65 | 7 | O=C(Nc1ccc([N+](=O)[O-])cc1)N[C@H](Cc1cccnc1)C(=O)NCC1(c2ccccc2)CC1 | Non-Toxic | Non-Toxic | Toxic | Active | inactive | Non-Toxic | Non-Toxic | Non-Toxic | Non-Toxic | Non-Toxic | Non-Toxic | Active | inhibition (Microglia [32]): inactive; inhibition (Microglia [27]): Active; inhibition (Microglia [28]): inactive; Ratio [30]: 3.7; Efficacy [31]: 90%
